We go through 9 compounds from ChEMBL document CHEMBL1157296, “Cytotoxic and antimicrobial benzophenones from the leaves of Tovomita longifolia” (2006).

SMILES strings stand for the structures. Values after ≈ are worked out from the molar mass of the structure shown. Active and inactive are the calls of the source.

Holding throughout (format): functional
One test has as its system Escherichia coli. The experiment in a line: Antimicrobial activity against Escherichia coli ATCC 9637.
Test [1] deals with Mycolicibacterium smegmatis. The experiment in a line: Antimicrobial activity against Mycobacterium smegmatis ATCC 607.
Another test relates to Staphylococcus aureus. The experiment in a line: Antimicrobial activity against Staphylococcus aureus ATCC 6538.
The test system of another test is Pseudomonas aeruginosa. The experiment in a line: Antimicrobial activity against Pseudomonas aeruginosa ATCC 27853.
Another test concerns SF-268. The experiment in a line: Cytotoxicity against human SF268 cells. A digest of the protocol: (§1)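 Human cancer cell lines of breast (MCF-7), CNS (SF-268) and lung (H-460) origin were tested by the Monks et al. method. All three lines were used throughout to monitor fractions and isolated compounds.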
The subject of test [2] is Salmonella enterica subsp. enterica serovar Gallinarum. The experiment in a line: Antimicrobial activity against Salmonella gallinarum ATCC 9184.
Another test deals with Klebsiella pneumoniae. The experiment in a line: Antimicrobial activity against Klebsiella pneumoniae ATCC 10031.
A further test deals with NCI-H460. The experiment in a line: Cytotoxicity against human H460 cells. A digest of the protocol: as §1
In the next test the test system is MCF7. The experiment in a line: Cytotoxicity against human MCF7 cells. A digest of the protocol:
as §1

For the next test, the system named is Candida albicans. The experiment in a line: Antimicrobial activity against Candida albicans ATCC 10231.

For the compound `CC(C)=CCC/C(C)=C/COc1cc(O)c(C(=O)c2ccccc2)c(O)c1`, the outcome (with Escherichia coli; with Pseudomonas aeruginosa; in test [2]; in the test with Klebsiella pneumoniae; with Candida albicans) was inactive. Moreover, the MIC (in test [1]; with Staphylococcus aureus) was 12.5 µg/mL (≈ 34.1 µM) in each case. The results for the concentration for 50% growth inhibition (GI50) with SF-268, with NCI-H460 and in the test on MCF7 were 2 µg/mL (≈ 5.46 µM), 4.4 µg/mL (≈ 12 µM) and 4.8 µg/mL (≈ 13.1 µM), respectively.

As for `C[C@@H]1[C@H](O)[C@@H](C)/C=C/C=C/C=C/C=C/C=C/C=C/C=C/[C@H](O[C@@H]2O[C@H](C)[C@@H](O)[C@H](N)[C@@H]2O)C[C@@H]2O[C@](O)(C[C@@H](O)C[C@@H](O)[C@H](O)CC[C@@H](O)C[C@@H](O)CC(=O)O[C@H]1C)C[C@H](O)[C@H]2C(=O)O`, the outcome (in the test with Escherichia coli; in [1]; in the test on Staphylococcus aureus; with Pseudomonas aeruginosa; in test [2]; in the test on Klebsiella pneumoniae) was inactive.

For the compound `COc1cccc2c1C(=O)c1c(O)c3c(c(O)c1C2=O)C[C@@](O)(C(=O)CO)C[C@@H]3O[C@H]1C[C@H](N)[C@H](O)[C@H](C)O1` [DOXORUBICIN], the GI50 (as a rule, the concentration that inhibits growth by half) with SF-268 is 0.5 µg/mL (≈ 0.92 µM); with NCI-H460, 0.42 µg/mL (≈ 0.773 µM); in the test with MCF7, 0.38 µg/mL (≈ 0.699 µM).

`CC(C)=CCC[C@]1(C)Oc2c(c(O)cc(O)c2C(=O)c2ccccc2)C[C@@H]1O`: the result (in the test with Escherichia coli; in the test with Staphylococcus aureus; in the test with Pseudomonas aeruginosa; in test [2]; in the test on Candida albicans) was inactive. For the same compound, the MIC (in [1]; against Klebsiella pneumoniae) was 25 µg/mL (≈ 65.4 µM) each time. Also, the results for the GI50 in the test with SF-268, in the test with NCI-H460 and with MCF7 were 5.6 µg/mL (≈ 14.6 µM), 6.5 µg/mL (≈ 17 µM) and 6.8 µg/mL (≈ 17.8 µM), respectively.

Consider `C=C(C)[C@H](O)CC/C(C)=C/Cc1c(O)cc(O)c(C(=O)c2ccccc2)c1O`, for which the outcome in the test with SF-268, in the test with NCI-H460 and in the test on MCF7 was inactive.

With `CN[C@@H]1[C@H](O[C@H]2[C@H](O[C@H]3[C@H](O)[C@@H](O)[C@H](N=C(N)N)[C@@H](O)[C@@H]3N=C(N)N)O[C@@H](C)[C@]2(O)C=O)O[C@@H](CO)[C@H](O)[C@H]1O.CN[C@@H]1[C@H](O[C@H]2[C@H](O[C@H]3[C@H](O)[C@@H](O)[C@H](N=C(N)N)[C@@H](O)[C@@H]3N=C(N)N)O[C@@H](C)[C@]2(O)C=O)O[C@@H](CO)[C@H](O)[C@H]1O.O=S(=O)(O)O.O=S(=O)(O)O.O=S(=O)(O)O` [STREPTOMYCIN SULFATE], the MIC (usually the smallest concentration in the dilution series that meets the test's criterion for growth inhibition) in the test with Escherichia coli stood at 6.25 µg/mL; in test [1], 12.5 µg/mL; in the test on Staphylococcus aureus, 12.5 µg/mL; against Pseudomonas aeruginosa it was 1.56 µg/mL; in test [2], 3.12 µg/mL; against Klebsiella pneumoniae it was 3.12 µg/mL. The outcome in the test on Candida albicans was inactive.

Take `CC1(C)CCC[C@]2(C)Oc3c(c(O)cc(O)c3C(=O)c3ccccc3)C[C@@H]12`: the result with Escherichia coli and in the test with Candida albicans was inactive. Further, the minimal inhibitory concentration (MIC) is 6.25 µg/mL (≈ 17.1 µM) in test [1]; 12.5 µg/mL (≈ 34.1 µM) against Staphylococcus aureus; 12.5 µg/mL (≈ 34.1 µM) in the test on Pseudomonas aeruginosa; 12.5 µg/mL (≈ 34.1 µM) in test [2]; 6.25 µg/mL (≈ 17.1 µM) against Klebsiella pneumoniae. In addition, the GI50 with SF-268 came to 1.7 µg/mL (≈ 4.64 µM); in the test with NCI-H460, 2.1 µg/mL (≈ 5.73 µM); in the test with MCF7, 1.8 µg/mL (≈ 4.91 µM).

In the case of `C=C(CCC=C(C)C)[C@H](O)Cc1c(O)cc(O)c(C(=O)c2ccccc2)c1O`, the GI50 with SF-268 amounted to 6.5 µg/mL (≈ 17 µM); with NCI-H460, 7.8 µg/mL (≈ 20.4 µM); in the test with MCF7, 6.7 µg/mL (≈ 17.5 µM).

As to `CC(C)=CCC/C(C)=C/Cc1c(O)cc(O)c(C(=O)c2ccccc2)c1O`, the outcome (in the test with Escherichia coli; in the test on Staphylococcus aureus; with Pseudomonas aeruginosa; in the test with SF-268; in test [2]; in the test on Klebsiella pneumoniae) was inactive. Moreover, the outcome in the test on NCI-H460, in the test on MCF7 and in the test on Candida albicans was inactive. In test [1], this compound returned an MIC of 50 µg/mL (≈ 136 µM).
